T cruzi repl = blocks replication of Trypanosoma cruzi | T. cruzi beta-gal in NIH3T3, luminescence, 90 h | inhibition, % (concentration not given with the values) | 1.4% of 300,000 active;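 active means mean inhibition across valid replicates above about 55%, limit read from the data; inconclusive means mean below that limit but half or more replicates reach it; inactive means mean below it, under half of replicates reach it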;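 further: signal also drops with host cell toxicity which is not excluded here; 0% = plate median of DMSO wells and 100% = zero luminescence signal; higher percent means less beta-gal luminescence so fewer parasites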
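compound dosing = single 50 nL compound addition per well in DMSO | material = NIH/3T3 host cells with β-galactosidase reporter T. cruzi | input = 5,000 host fibroblasts per well | timing = ≥90 h infection period, 3 h prior cell attachment | read-out basis = percent inhibition of parasite-derived β-gal signal | detection = GalScreen β-gal luminescence, detergent lysis, 60 min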
Mdm2 MdmX PPI = disrupts the human Mdm2-MdmX interaction | O15151+Q00987 | SaOS-2 split-luciferase Mdm2/MdmX complementation, luminescence | inhibition, % at 8 µM | 3% of 330,000 active | AID 485346;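 active means inhibition of at least 50% at 8 µM in the primary screen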
Target sequence (O15151 whole entry, looked up): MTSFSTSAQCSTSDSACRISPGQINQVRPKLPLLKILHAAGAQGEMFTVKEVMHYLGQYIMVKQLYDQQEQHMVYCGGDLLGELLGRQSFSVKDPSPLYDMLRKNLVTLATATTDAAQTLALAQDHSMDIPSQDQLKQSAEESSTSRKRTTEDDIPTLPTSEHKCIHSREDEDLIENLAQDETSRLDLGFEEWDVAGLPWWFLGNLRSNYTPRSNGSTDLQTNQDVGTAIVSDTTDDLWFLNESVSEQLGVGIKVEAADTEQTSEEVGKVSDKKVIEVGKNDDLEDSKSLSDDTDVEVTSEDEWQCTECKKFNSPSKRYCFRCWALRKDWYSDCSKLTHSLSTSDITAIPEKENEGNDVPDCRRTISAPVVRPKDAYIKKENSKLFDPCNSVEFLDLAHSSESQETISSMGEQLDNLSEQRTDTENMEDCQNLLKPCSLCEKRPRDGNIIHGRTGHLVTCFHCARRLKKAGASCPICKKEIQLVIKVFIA
Target sequence (Q00987 whole entry, looked up): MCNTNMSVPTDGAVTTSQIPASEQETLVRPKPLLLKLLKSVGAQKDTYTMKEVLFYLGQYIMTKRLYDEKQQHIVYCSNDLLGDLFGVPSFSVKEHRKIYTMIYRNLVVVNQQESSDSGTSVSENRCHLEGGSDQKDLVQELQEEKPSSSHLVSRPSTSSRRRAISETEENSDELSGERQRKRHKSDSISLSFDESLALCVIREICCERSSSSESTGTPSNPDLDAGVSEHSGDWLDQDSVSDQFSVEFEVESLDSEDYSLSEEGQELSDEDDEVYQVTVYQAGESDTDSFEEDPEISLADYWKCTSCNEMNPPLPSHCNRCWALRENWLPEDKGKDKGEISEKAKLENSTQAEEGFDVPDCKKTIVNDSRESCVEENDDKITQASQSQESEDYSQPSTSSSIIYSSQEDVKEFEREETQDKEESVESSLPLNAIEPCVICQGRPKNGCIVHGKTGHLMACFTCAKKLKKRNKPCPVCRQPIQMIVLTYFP
Calb FLC = affects C. albicans growth with fluconazole; C. albicans CaCi-2 + fluconazole, Alamar Blue growth, 48 h; growth inhibition, % (no concentration beside the values); 0.57% of 300,000 active;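 active means growth inhibition above about 58% in most replicates, limit read from the data, passing the limit was not always enough; inconclusive means exactly half the replicates above a set limit; inactive means most replicates below a set limit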;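 further: all wells also contain fluconazole at 8 µg/ml as a sub-toxic cotreatment; 0% = median of DMSO wells and 100% = median of geldanamycin control wells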
CSC inhib = blocks cancer stem cells; cancer stem cell-like cells viability, luminescence; inhibition, % at 7.5 µM; 1.1% of 300,000 active; in the data active means inhibition above about 75%; inconclusive means no clear call, values can overlap the other calls; tested in HMLE shEcad cells
NLRP3 yeast inh = inhibitors of NALP3 inflammasome in yeast | Yeast reconstituted NLRP3/ASC/caspase-1, beta-gal luminescence, 24 h | inhibition, % at 10 µM | 0.39% of 330,000 active | AID 2825;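 active means inhibition of 50% or more; inactive means inhibition below 50%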;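 further: plate controls were induced DMSO wells for no effect and uninduced yeast grown without galactose for full effect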
Beta cell apopt = beta cell apoptosis inhibition; 0.8% of 300,000 active; INS-1E cytokine-induced death, ATP luminescence, 48 h; percent of positive-control rescue, neutral wells zero; AID 435005; protection from apoptosis, % (test concentration not listed);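 active means Every replicate reaches about 75%, or at least half do and their mean reaches it too, limit read from the data; inconclusive means At least half of replicates reach the limit but their mean does not; inactive means Under half of replicates reach the limit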;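 further: 0% = cytokine-treated negative control wells and 100% = positive control rescue; higher means more ATP so stronger rescue from cytokine killing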
Mdm2-MdmX conf = human Mdm2/MdmX binding inhibition, confirmed | shares compounds with Mdm2 MdmX PPI | luminescent assay | inhibition, % at 8 µM | 55% of 10,000 active | AID 489028; in the data active means inhibition above about 40%
Full FLuc ctr = full-length luciferase inhibition in Mdm2/MdmX counter-screen | 77% of 6,200 active | SaOS-2 full-length luciferase counterscreen, luminescence | shares compounds with Mdm2 MdmX PPI | inhibition, % at 8 µM | AID 504607;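 active means mean inhibition at 8 µM reaching about 37%, which flags the compound as non-specific, limit read from the data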;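 further: p53-null SaOS-2 cells with luciferase driven by a doxycycline-inducible promoter; compound on cells about two nights before reading with doxycycline added after day one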
* marks the source's active call; other numbers are inactive results; ? = inconclusive; / = no result shown; ! = not active in a repeat. Sampled rows, rich in hits. Any-hit rate of the full collection: about 5.3%.

SMILES | T cruzi repl | Mdm2 MdmX PPI | Calb FLC | CSC inhib | NLRP3 yeast inh | Beta cell apopt | Mdm2-MdmX conf | others
O=C(Nc1nc2cc(Cl)ccc2s1)C1CCCN(S(=O)(=O)c2cccc3cccnc23)C1 (centres undefined) | 28 | 58* | -2 | 38 | 20 | -7 | 7
C=CCOc1ccc(Br)cc1CNCCO | 3 | 1 | 4 | 11 | 3 | -1 | /
O=C(NCCC(=O)N(CCc1ccccc1)Cc1ccccc1)c1ccc([N+](=O)[O-])cc1 | 18 | 27 | 6 | -6 | 13 | 12 | /
Cc1cc(C)n(-c2nc3ccccc3c(=O)n2OCC#N)n1 | 59* | 66* | 81* | 41 | 28 | 84* | 49* | Full FLuc ctr=46*
CC(C)C[C@H](NC(=O)c1nc[nH]c1C(=O)N[C@@H](CC(C)C)C(=O)OCc1ccccc1)C(=O)OCc1ccccc1 | 4 | 58* | -4 | 26 | 10 | 0 | 0
COc1ccc(C)cc1Nc1n[n+](C)c(-c2c3ccccc3cc3ccccc23)s1 | 30 | -1 | 17 | -2 | 13 | -2 | /
CCn1c(SC)nnc1-c1sc2cc(Cl)ccc2c1Cl | 24 | 3 | -7 | / | 19 | 7 | /
FC(F)(F)c1nnc2c(Sc3ccc(Cl)cc3)nc3ccccc3n12 | 46 | 85* | -12 | 49 | 5 | 3 | 95* | Full FLuc ctr=32
COc1cc(/C=N/NC(=O)c2ccoc2C)ccc1O | -20 | 1 | 3 | -1 | -16 | -2 | /
COCCCN1CCN(C2Cc3ccccc3Sc3ccc(Cl)cc32)CC1 (centres undefined) | 28 | 43 | -1 | 5 | 20 | 2 | /
CC(C)(C)c1ccc(C(=O)NCCOc2ccccc2F)cc1 | 7 | 62* | -5 | 0 | 7 | 4 | 73* | Full FLuc ctr=148*
COc1cc(-c2nc(-c3ccccc3)c(-c3cc([N+](=O)[O-])ccc3C)[nH]2)cc(OC)c1OC | 58* | 69* | 47 | 38 | 4 | 3 | 30
O=c1cc(-c2ccccc2Cl)oc2cc(O)cc(O)c12 | -15 | 17 | -2 | -8 | 15 | 4 | /
O=C1C=C(/C=C/c2ccccc2)C[C@@H](c2ccc(F)cc2)C1 | / | -14 | / | 9 | 9 | -5 | /
CCN(CC)CCN(C(=O)CCS(=O)(=O)c1ccccc1)c1nc2cc(OC)c(OC)cc2s1 | 31 | 22 | 0 | -3 | 16 | -27 | /
COc1cc(C)c(S(=O)(=O)N2CCOCC2)cc1C(C)C | 3 | -2 | -1 | -4 | 18 | -9 | /
COc1ccc(-c2nnc(S/C(=C/c3ccc(Cl)cc3)C(=O)O)o2)cc1 | 12 | 4 | -38 | -7 | 17 | / | /
CN1CCN(CCCNC(=O)c2cc3c(-c4ccc(Cl)cc4)nn(C)c3s2)CC1 | 32 | 68* | 9 | / | -3 | / | 31
O=C(Nc1ccccc1)c1cc([N+](=O)[O-])ccc1Cl | 2 | 11 | / | -11 | 24 | -4 | /
Cc1cc(N2CCCCC2)nc(NCc2ccccc2)n1 | 56* | 65* | -7 | / | 5 | 52 | 45* | Full FLuc ctr=61*
C/C=C/C=C/[C@H]1Cc2cc(O)cc(O)c2O1 | 23 | 7 | 7 | 0 | -8 | 3 | /
COc1cc2sc(-c3ccccc3OC)c(-c3ccc(OCCN4CCCCC4)cc3)c2cc1OC | / | 100* | / | 104* | 23 | 124* | 43* | Full FLuc ctr=56*
CN1CCCN(Cc2cccc3ccccc23)CC1 | 23 | 10 | -15 | 20 | 19 | -16 | /
Brc1ccc(/C=N/Nc2ncnc3c2cnn3Cc2ccccc2)cc1 | 15 | 95* | -2 | / | 13 | 26 | 48* | Full FLuc ctr=68*
CC[C@H](C)C(=O)O[C@H]1C[C@@H](C)C=C2C=C[C@H](C)[C@H](CC[C@@H]3C[C@@H](O)CC(=O)O3)[C@H]21 | -12 | 53*! | / | 24 | 10 | 4 | 33
SMILES | T cruzi repl | Mdm2 MdmX PPI | Calb FLC | CSC inhib | NLRP3 yeast inh | Beta cell apopt | Mdm2-MdmX conf | others
O=C(COC(=O)c1ccccn1)NC1CCCCC1 | 15 | -3 | 2 | -10 | 2 | -6 | /
O=c1c2sc3nc(N4CCOCC4)c4c(c3c2ncn1-c1ccccc1)CCCC4 | 22 | 26 | 38 | / | 5 | / | /
Cc1ccc2nc(Cl)c3nnnn3c2c1 | 44 | 97* | 97* | ? | 26 | -15 | 90* | Full FLuc ctr=11
CC(C)C[C@H](NC(=O)OC(C)(C)C)C(=O)N/N=C/c1ccc2nccnc2c1 | 34 | -46 | -9 | -7 | 7 | -1 | /
O=C(O)C1(c2ccccc2)CCN(S(=O)(=O)c2cccc(Cl)c2)CC1 | -2 | 13 | 1 | 1 | 16 | -12 | /
COC(=O)c1ccc(N2NC(=O)/C(=C/c3ccc(OC)c(OC)c3)C2=O)cc1 | -16 | 16 | 4 | -3 | 22 | / | /
CC1Cc2ccccc2N1C(=O)CSc1nc2c(c(=O)n(C)c(=O)n2C)n1Cc1ccccc1 (centres undefined) | 57* | 50* | 54 | 1 | -3 | 20 | 34
COc1ccccc1NC(=O)CCN1C(=O)/C(=C\c2cc(OC)c(OC)c(OC)c2)SC1=S | -13 | 52* | -2 | 5 | 18 | -1 | -2
Cc1occc1-c1nnc(SCCNCCO)o1 | -7 | -24 | 5 | -10 | -2 | -1 | /
CCCCC(CCC(=O)O)(C(=O)OCC)c1csc(Nc2ccccc2)n1 (centres undefined) | 3 | -3 | 19 | 15 | 7 | -4 | /
CCc1ccc(C(C(=O)NC2CCCC2)N(C(=O)/C=C/C(=O)Nc2cc(C)on2)c2ccccc2C)cc1 (centres undefined) | 9 | 77* | -14 | 25 | -4 | -4 | 75* | Full FLuc ctr=59*
CCc1cc(-c2onc(C)c2-c2cscn2)c(O)cc1OC | -8 | 5 | -1 | 18 | 7 | 0 | /
Cc1ccc(Cl)cc1N1CCN(CC(=O)Nc2ccc(CN3CCCCC3)cc2)CC1 | 55* | 69* | 17 | -10 | 32 | 13 | 43* | Full FLuc ctr=60*
O=C(NCc1cccnc1)C1CC(c2cccc(Br)c2)=NO1 (centres undefined) | -7 | 5 | -2 | 38 | 10 | / | /
CSc1nc2nccc(-c3ccc(Cl)cc3)n2n1 | -3 | 47 | 8 | 7 | -12 | -2 | /
OCCN1CCN(CCCN2c3ccccc3Sc3ccc(Cl)cc32)CC1 | 5 | 46 | / | 38 | 14 | 4 | /
CC(=O)c1ccc(N/N=C(/C(N)=O)C2=NC(C)(C)Cc3ccccc32)cc1 | 6 | 63* | 11 | 42 | 24 | 4 | 39 | Full FLuc ctr=63*
Cc1ccc(C(=O)N2N=C(c3ccc(Br)cc3)CC2c2ccccc2O)cc1 (centres undefined) | 55* | 75* | -3 | 112* | 12 | 78* | 2
CCCN1CCN(C(=O)C2CCN(S(=O)(=O)c3c(C)noc3/C=C/c3ccc(C)cc3)CC2)CC1 | 33 | 58* | 20 | -17 | 18 | 12 | 15

Screens from PubChem.
